Test results: ChEMBL document CHEMBL4261537, “Synthesis and pharmacological evaluation of multi-functional homoisoflavonoid derivatives as potent inhibitors of monoamine oxidase B and cholinesterase for the treatment of Alzheimer's disease” (Medchemcomm, 2017); call rule not given here

How the values were obtained:
[1] = target: T1, Acetylcholinesterase (Electrophorus electricus, UniProt O42275); assay: Inhibition of electric eel AChE using acetylthiocholine iodide as substrate preincubated for 5 mins followed by substrate addition measured at 1 to 3 mins time interval by Ellman's method
T1 sequence (O42275 whole entry): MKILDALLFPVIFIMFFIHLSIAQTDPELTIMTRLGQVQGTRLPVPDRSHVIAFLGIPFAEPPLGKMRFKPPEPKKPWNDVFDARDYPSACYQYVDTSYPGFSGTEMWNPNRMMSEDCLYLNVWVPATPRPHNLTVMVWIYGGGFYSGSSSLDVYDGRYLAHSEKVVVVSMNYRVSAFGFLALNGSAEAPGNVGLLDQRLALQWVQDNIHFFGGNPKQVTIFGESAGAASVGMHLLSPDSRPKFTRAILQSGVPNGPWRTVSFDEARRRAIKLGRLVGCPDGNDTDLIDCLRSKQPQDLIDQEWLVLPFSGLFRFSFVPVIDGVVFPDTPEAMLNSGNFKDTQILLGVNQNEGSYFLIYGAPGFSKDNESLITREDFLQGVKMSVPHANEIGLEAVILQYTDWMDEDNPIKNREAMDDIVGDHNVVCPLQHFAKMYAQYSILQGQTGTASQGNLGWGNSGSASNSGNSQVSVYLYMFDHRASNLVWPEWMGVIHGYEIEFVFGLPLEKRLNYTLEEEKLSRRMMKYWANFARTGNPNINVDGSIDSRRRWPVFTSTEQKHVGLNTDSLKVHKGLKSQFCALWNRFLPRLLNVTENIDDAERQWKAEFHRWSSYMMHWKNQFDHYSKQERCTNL

[2] = target: T2, Cholinesterase (Equus caballus, UniProt P81908); assay: Inhibition of equine serum BuChE using S-butyrylthiocholine iodide as substrate preincubated for 5 mins followed by substrate addition measured at 1 to 3 mins time interval by Ellman's method; format: ADME
T2 sequence (P81908 whole entry): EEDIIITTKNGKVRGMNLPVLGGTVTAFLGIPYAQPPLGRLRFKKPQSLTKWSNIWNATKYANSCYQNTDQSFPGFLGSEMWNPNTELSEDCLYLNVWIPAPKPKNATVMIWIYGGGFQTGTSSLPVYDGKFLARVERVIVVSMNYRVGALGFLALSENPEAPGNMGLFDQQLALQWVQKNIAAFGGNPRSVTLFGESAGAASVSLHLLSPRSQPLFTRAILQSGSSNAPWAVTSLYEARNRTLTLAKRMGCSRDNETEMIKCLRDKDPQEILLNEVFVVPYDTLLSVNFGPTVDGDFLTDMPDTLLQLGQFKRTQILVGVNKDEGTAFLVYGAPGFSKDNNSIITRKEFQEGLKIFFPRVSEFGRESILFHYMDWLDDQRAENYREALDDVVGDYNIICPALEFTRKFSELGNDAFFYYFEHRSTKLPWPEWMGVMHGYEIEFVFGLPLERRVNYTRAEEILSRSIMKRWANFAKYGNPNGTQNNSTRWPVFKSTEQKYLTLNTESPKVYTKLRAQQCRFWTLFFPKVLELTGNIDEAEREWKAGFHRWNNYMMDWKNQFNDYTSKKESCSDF

[3] = Selectivity index, ratio of IC50 for equine serum BuChE to IC50 for electric eel AChE
[4] = target: T3, Amine oxidase [flavin-containing] B (Homo sapiens, UniProt P27338); assay: Inhibition of recombinant human MAO-B assessed as reduction in H2O2 production at 100 uM using p-tyramine as substrate preincubated for 15 mins followed by substrate addition by Amplex red reagent based fluorescence assay
T3 sequence (P27338 whole entry): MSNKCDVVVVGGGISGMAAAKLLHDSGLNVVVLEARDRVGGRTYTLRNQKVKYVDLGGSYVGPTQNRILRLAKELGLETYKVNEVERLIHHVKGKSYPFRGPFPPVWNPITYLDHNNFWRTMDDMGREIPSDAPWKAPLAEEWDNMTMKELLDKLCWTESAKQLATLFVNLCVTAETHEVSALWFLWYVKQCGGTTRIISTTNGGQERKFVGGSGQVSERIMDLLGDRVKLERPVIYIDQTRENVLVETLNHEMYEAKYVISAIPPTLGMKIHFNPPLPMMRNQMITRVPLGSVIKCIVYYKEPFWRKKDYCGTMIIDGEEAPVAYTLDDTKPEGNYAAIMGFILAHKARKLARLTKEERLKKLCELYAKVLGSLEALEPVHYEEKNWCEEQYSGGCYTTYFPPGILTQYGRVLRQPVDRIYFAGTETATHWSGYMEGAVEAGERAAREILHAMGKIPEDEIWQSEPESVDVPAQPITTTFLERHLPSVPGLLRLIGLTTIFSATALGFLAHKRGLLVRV
Summary of the method: (§1)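 Human MAO-A or MAO-B, each set to the same control reaction velocity. Preincubated with compound 15 min at 37°C in the dark, in sodium phosphate buffer with DMSO. Then 200 μM Amplex Red (final) added with 1 U/mL HRP and 1 mM p-tyramine. Resorufin fluorescence read at 37°C (ex 545/em 590 nm), background from enzyme-free wells subtracted. Run in triplicate, mean ± SD.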

[5] = target: T4, Amine oxidase [flavin-containing] A (Homo sapiens, UniProt P21397); assay: Inhibition of recombinant human MAO-A assessed as reduction in H2O2 production at 100 uM using p-tyramine as substrate preincubated for 15 mins followed by substrate addition by Amplex red reagent based fluorescence assay; summary of the method: as §1
T4 sequence (P21397 whole entry): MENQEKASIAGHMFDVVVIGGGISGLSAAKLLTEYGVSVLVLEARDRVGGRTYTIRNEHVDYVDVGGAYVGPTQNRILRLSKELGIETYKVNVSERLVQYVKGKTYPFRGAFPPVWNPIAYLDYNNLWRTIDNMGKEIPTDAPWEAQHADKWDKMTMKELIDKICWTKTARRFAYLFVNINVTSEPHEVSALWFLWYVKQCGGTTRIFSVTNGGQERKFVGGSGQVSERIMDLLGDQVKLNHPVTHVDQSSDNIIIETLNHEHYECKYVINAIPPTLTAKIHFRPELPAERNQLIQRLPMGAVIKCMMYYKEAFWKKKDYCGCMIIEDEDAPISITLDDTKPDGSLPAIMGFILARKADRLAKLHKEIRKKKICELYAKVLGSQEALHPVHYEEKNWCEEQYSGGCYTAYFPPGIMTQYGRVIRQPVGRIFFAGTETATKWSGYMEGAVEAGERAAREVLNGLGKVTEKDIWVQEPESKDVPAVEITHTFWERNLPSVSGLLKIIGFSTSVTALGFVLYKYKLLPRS

[6] = target: T3, Amine oxidase [flavin-containing] B; assay: Inhibition of recombinant human MAO-B assessed as reduction in H2O2 production using p-tyramine as substrate preincubated for 15 mins followed by substrate addition by Amplex red reagent based fluorescence assay
Summary of the method: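 Human MAO-A or MAO-B, each set to the same control reaction velocity. Preincubated with compound 15 min at 37°C in the dark, in sodium phosphate buffer with DMSO. Then 200 μM Amplex Red (final) added with 1 U/mL HRP and 1 mM p-tyramine. Run in triplicate, mean ± SD.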

[7] = target: T4, Amine oxidase [flavin-containing] A; assay: Inhibition of recombinant human MAO-A assessed as reduction in H2O2 production using p-tyramine as substrate preincubated for 15 mins followed by substrate addition by Amplex red reagent based fluorescence assay
[8] = species on record: Homo sapiens; assay: Selectivity index, ratio of IC50 for recombinant human MAO-A to IC50 for recombinant human MAO-B
[9] = target: Acetylcholinesterase (Homo sapiens, UniProt P22303); assay: Inhibition of human erythrocytes AChE using acetylthiocholine iodide as substrate preincubated for 5 mins followed by substrate addition measured at 1 to 3 mins time interval by Ellman's method
Acetylcholinesterase (Homo sapiens, UniProt P22303), sequence (P22303 whole entry): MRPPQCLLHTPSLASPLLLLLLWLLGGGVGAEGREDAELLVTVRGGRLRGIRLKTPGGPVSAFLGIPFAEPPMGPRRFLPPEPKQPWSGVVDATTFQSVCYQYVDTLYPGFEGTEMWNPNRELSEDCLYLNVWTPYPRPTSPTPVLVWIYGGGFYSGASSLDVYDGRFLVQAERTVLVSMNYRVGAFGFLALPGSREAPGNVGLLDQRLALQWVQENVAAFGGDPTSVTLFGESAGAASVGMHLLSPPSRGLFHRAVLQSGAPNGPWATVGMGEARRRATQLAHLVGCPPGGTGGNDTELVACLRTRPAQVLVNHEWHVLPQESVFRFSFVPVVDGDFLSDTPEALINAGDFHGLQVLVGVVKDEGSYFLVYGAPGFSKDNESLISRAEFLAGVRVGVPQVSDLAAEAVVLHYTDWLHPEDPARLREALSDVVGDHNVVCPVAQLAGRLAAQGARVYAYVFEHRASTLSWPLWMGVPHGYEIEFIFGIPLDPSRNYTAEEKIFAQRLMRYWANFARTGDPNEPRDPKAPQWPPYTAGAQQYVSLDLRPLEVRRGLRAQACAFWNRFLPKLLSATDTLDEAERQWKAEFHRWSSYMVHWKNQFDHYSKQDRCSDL

[10] = target: T5, Cholinesterase (Homo sapiens, UniProt P06276); assay: Inhibition of human serum BuChE using S-butyrylthiocholine iodide as substrate preincubated for 5 mins followed by substrate addition measured at 1 to 3 mins time interval by Ellman's method; format: ADME
T5 sequence (P06276 whole entry): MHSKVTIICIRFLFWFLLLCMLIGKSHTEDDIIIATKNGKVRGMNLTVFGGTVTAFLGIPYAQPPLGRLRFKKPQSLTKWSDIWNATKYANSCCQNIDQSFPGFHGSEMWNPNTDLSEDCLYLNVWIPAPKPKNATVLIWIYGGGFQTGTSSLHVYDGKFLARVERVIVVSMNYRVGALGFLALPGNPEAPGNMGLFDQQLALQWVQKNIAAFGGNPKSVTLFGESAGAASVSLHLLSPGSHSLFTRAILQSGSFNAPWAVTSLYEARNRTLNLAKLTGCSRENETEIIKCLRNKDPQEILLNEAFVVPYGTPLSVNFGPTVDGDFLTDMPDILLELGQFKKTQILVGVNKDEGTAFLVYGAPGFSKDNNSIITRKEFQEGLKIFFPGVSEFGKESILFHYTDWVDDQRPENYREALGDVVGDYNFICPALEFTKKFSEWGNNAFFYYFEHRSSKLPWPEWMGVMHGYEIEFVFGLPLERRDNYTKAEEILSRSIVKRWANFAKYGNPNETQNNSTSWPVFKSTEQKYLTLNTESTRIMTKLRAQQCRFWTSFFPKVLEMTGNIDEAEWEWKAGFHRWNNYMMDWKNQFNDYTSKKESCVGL

[11] = species on record: Homo sapiens; assay: Selectivity index, ratio of IC50 for human serum BuChE to IC50 for human erythrocytes AChE
[12] = target: T1, Acetylcholinesterase; assay: Mixed-type inhibition of electric eel AChE using varying levels of acetylthiocholine iodide as substrate measured at 1 to 3 mins time interval by Lineweaver-Burk plot analysis
Summary of the method: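 Electric eel AChE assayed by Ellman's method at […] substrate 0.05-0.25 mM, without inhibitor and with inhibitor at 0.5, 1.0 or 2.0 μM; activity read at 0, 1, 2, 3 min. Lineweaver–Burk plots built; their slopes plotted against inhibitor concentration, Ki taken as the negative x-axis intercept.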

[13] = target: T3, Amine oxidase [flavin-containing] B; assay: Time-dependent inhibition of recombinant human MAO-B at 0.003 uM using p-tyramine as substrate preincubated for 15 to 60 mins followed by substrate addition and compound dilution to IC50 by Amplex red reagent based fluorescence assay
[14] = target: T3, Amine oxidase [flavin-containing] B; assay: Reversible inhibition of recombinant human MAO-B at 0.003 uM using p-tyramine as substrate preincubated for 15 to 60 mins followed by substrate addition and compound dilution to IC50 by Amplex red reagent based fluorescence assay
[15] = target: T3, Amine oxidase [flavin-containing] B; assay: Non-competitive inhibition of recombinant human MAO-B assessed as reduction in H2O2 production at 0.015 to 0.06 uM using p-tyramine as substrate preincubated for 15 mins followed by substrate addition by Lineweaver-Burk plot analysis
[16] = Effective permeability of the compound at 0.1 mg/ml after 16 hrs by PAMPA; format: ADME; conditions: read-out: Peff
Summary of the method: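 Porcine brain lipid in dodecane (20 mg/mL) coated on PVDF filter. Compound stock 5 mg/mL in DMSO, diluted 50-fold into PBS/EtOH (70:30) to 0.1 mg/mL in donor wells; acceptor holds PBS/EtOH (70:30). Incubated 16 h at 25°C. UV plate read at five wavelengths, four wells, at least three runs. Pe derived from acceptor absorbance versus theoretical equilibrium absorbance.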

[17] = tested on: Mus musculus; assay: Acute toxicity in Kunming mouse assessed as fatality up to 2000 mg/kg, po administered as single dose up to 2 weeks; format: organism-based; conditions: in vivo, 336 h
Summary of the method: (§2)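 Male Kunming mice (18-22g), acclimatised 4 days, fasted 12 h; single oral dose of 677, 1333 or 2000 mg/kg suspended in 0.5% CMC-Na (0.4 ml per mouse), vehicle group 0 mg/kg; 20 mice in 4 groups. Watched continuously for 4 h for abnormal behaviour and deaths, then intermittently to 24 h; observation over 14 days.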

[18] = tested on: Mus musculus; assay: Acute toxicity in Kunming mouse assessed as change in body weight up to 2000 mg/kg, po administered as single dose up to 2 weeks; format: organism-based; conditions: in vivo, 336 h
[19] = tested on: Mus musculus; assay: Acute toxicity in Kunming mouse assessed as change in mental behavior up to 2000 mg/kg, po administered as single dose up to 2 weeks; format: organism-based; conditions: in vivo, 336 h; summary of the method: as §2
[20] = tested on: Mus musculus; assay: Acute toxicity in Kunming mouse assessed as damage to heart up to 2000 mg/kg, po administered as single dose measured after 14 days; format: organism-based; conditions: in vivo, 336 h
Summary of the method: (§3)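 Male Kunming mice given one oral dose (0, 677, 1333, 2000 mg/kg) in 0.5% CMC-Na after a 12 h fast; after 14 days of observation, animals sacrificed and liver, heart and kidneys visually examined for damage.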

[21] = tested on: Mus musculus; assay: Acute toxicity in Kunming mouse assessed as damage to kidney up to 2000 mg/kg, po administered as single dose measured after 14 days; format: organism-based; conditions: in vivo, 336 h; summary of the method: as §3
[22] = tested on: Mus musculus; assay: Acute toxicity in Kunming mouse assessed as damage to liver up to 2000 mg/kg, po administered as single dose measured after 14 days; format: organism-based; conditions: in vivo, 336 h; summary of the method: as §3
[23] = target: T2, Cholinesterase; assay: Inhibition of equine serum BuChE at 100 uM using S-butyrylthiocholine iodide as substrate preincubated for 5 mins followed by substrate addition measured at 1 to 3 mins time interval by Ellman's method; conditions: horse
Summary of the method: (§4)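 Ellman assay: compound diluted in 50 mM Tris-HCl pH 8.0 with 0.1 M NaCl, 0.02 M MgCl2 (DMSO 1%). Preincubated 5 min at 37°C with 1.5 mM DTNB and BuChE (0.12 U/mL in Tris with 0.1% BSA); 15 mM S-butyrylthiocholine iodide added; absorbance at 405 nm read at 0, 1, 2, 3 min.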

[24] = target: T5, Cholinesterase; assay: Inhibition of human serum BuChE at 100 uM using S-butyrylthiocholine iodide as substrate preincubated for 5 mins followed by substrate addition measured at 1 to 3 mins time interval by Ellman's method; summary of the method: as §4

SMILES | IC50 [1] [µM] | IC50 [2] [µM] | Ratio IC50 [3] | inhibition (INH) [5] | IC50 [6] [µM] | IC50 [7] [µM] | Ratio IC50 [8] | IC50 [9] [µM] | IC50 [10] [µM] | Ratio IC50 [11] | other results
CCN(CC)CCCOc1ccccc1/C=C1\COc2ccccc2C1=O | 54.8 | 4.89 | 0.0892 | Not Active | – | – | – | – | – | – | inhibition (INH) [4]: Not Active
CN(C)CCOc1ccc(/C=C2\COc3ccccc3C2=O)cc1 | 0.89 | 28.7 | 32.3 | – | 0.0372 | 38.1 | 1024 | 0.657 | 9.31 | 14.2 | Ki [12]: 0.404 µM; TDI [13]: Not Active; inhibition (INH) [14]: Active; Ki [15]: 0.551 µM; Papp at 16 h, 0.1 mg/ml [16]: 10.6 ×10⁻⁶ cm/s; Activity [17]: Non-Toxic; Activity [18]: Non-Toxic; Activity [19]: Non-Toxic; Activity [20]: Non-Toxic; Activity [21]: Non-Toxic; Activity [22]: Non-Toxic
O=C1/C(=C/c2ccc(OCCCCCCN3CCN(Cc4ccccc4)CC3)cc2)COc2ccccc21 | 60.8 | – | > 1.65 | Not Active | > 100 | – | > 1 | – | – | – | inhibition (INH) [23]: Not Active
O=C1/C(=C/c2ccc(O)cc2)COc2ccccc21 | 44.4 | – | > 2.25 | Not Active | 0.242 | – | > 413 | 99.9 | – | 1.01 | inhibition (INH) [23]: Not Active; inhibition (INH) [24]: Not Active
CCN(CC)CCCCCCOc1ccc(/C=C2\COc3ccccc3C2=O)cc1 | 3.75 | 4.83 | 1.29 | – | 2.9 | 37.8 | 13.1 | 1.85 | 4.25 | 2.3 | –
CCN(CC)CCOc1ccc(/C=C2\COc3ccccc3C2=O)cc1 | 1.03 | 28.9 | 28 | – | 0.0381 | 46.6 | 1220 | 3.29 | 23.6 | 7.17 | –
O=C1/C(=C/c2ccc(OCCCN3CCN(Cc4ccccc4)CC3)cc2)COc2ccccc21 | 1.02 | 89.5 | 87.8 | Not Active | 38.6 | – | > 2.59 | 4.72 | – | > 21.2 | inhibition (INH) [24]: Not Active
CCN(CC)CCCCOc1ccc(/C=C2\COc3ccccc3C2=O)cc1 | 6.1 | 4.61 | 0.756 | – | 2.86 | 52.9 | 18.5 | 14.1 | 11.3 | 0.801 | –
